The values below come from ChEMBL document CHEMBL1250442, “Inhibiting gene expression at transcription start sites in chromosomal DNA with antigene RNAs” (Nat Chem Biol, 2005).

The structures appear in SMILES notation. Activity calls are given as the source filed them. The rule behind the calls is not given here.

Assay [1] relates to T47D. In words: Inhibition of PR-B gene expression in human T47D cells harboring inactive DNA methyltransferase-1 at 100 nM by syber green assay. It is filed as functional, cell-based.
The test system of assay [2] is T47D. In words: Inhibition of PR-A gene expression in human T47D cells at 25 nM by syber green assay in presence of 10 nM estradiol. In kind it is functional, cell-based.
For assay [3], the system named is T47D. In words: Inhibition of PR-B gene expression in human T47D cells at 25 nM by syber green assay in presence of 10 nM estradiol. It is filed as functional, cell-based.
Assay [4] deals with T47D. As to the kind of experiment: Inhibition of PR-A mRNA gene expression in human T47D cells at 100 nM by syber green assay. In kind it is functional. The essentials: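 T47D cells plated at 80,000/well without antibiotics two days before Oligofectamine transfection with agRNA duplex (25 or 100 nM final); medium changed at 24 h, harvest day 5 unless stated otherwise. TRIzol total RNA; PR mRNA by real-time PCR with SYBR Green: 50 °C 2 min, 95 °C 10 min, 40 cycles 95 °C 15 s/60 °C 1 min.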

Assay [5] has as its system T47D. As to the kind of experiment: Inhibition of PR-B mRNA gene expression in human T47D cells at 100 nM by syber green assay. It is filed as functional. In a few lines: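 T47D cells in RPMI-1640 with 10% FBS, NEAA, insulin, 37 °C, 5% CO2. Plated two days before transfection without antibiotics. Oligofectamine-mediated duplex RNA transfection at 100 nM final, medium changed at 24 h, harvest five days post-transfection. Total RNA extracted with TRIzol. hPR mRNA quantified by SYBR Green qPCR: 50 °C 2 min, 95 °C 10 min, then 40 cycles of 95 °C 15 s / 60 °C 1 min.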

Assay [6] deals with T47D. As to the kind of experiment: Inhibition of PR-A gene expression in human T47D cells harboring inactive DNA methyltransferase-1 at 100 nM by syber green assay. It is filed as functional, cell-based.

The inhibition is the change of the read-out against control, counted positive when it falls. For the compound `Cc1cn([C@H]2C[C@H](OP(=O)(O)OC[C@H]3O[C@@H](n4cc(C)c(=O)[nH]c4=O)C[C@@H]3O)[C@@H](COP(=O)(O)O[C@H]3[C@@H](O)[C@H](n4ccc(N)nc4=O)O[C@@H]3COP(=O)(O)O[C@H]3[C@@H](O)[C@H](n4cnc5c(=O)[nH]c(N)nc54)O[C@@H]3COP(=O)(O)O[C@H]3[C@@H](O)[C@H](n4cnc5c(N)ncnc54)O[C@@H]3COP(=O)(O)O[C@H]3[C@@H](O)[C@H](n4ccc(N)nc4=O)O[C@@H]3COP(=O)(O)O[C@H]3[C@@H](O)[C@H](n4cnc5c(N)ncnc54)O[C@@H]3COP(=O)(O)O[C@H]3[C@@H](O)[C@H](n4ccc(N)nc4=O)O[C@@H]3COP(=O)(O)O[C@H]3[C@@H](O)[C@H](n4ccc(N)nc4=O)O[C@@H]3COP(=O)(O)O[C@H]3C[C@H](n4ccc(=O)[nH]c4=O)O[C@@H]3COP(=O)(O)O[C@H]3[C@@H](O)[C@H](n4cnc5c(=O)[nH]c(N)nc54)O[C@@H]3COP(=O)(O)O[C@H]3[C@@H](O)[C@H](n4cnc5c(N)ncnc54)O[C@@H]3COP(=O)(O)O[C@H]3[C@@H](O)[C@H](n4cnc5c(=O)[nH]c(N)nc54)O[C@@H]3COP(=O)(O)O[C@H]3[C@@H](O)[C@H](n4ccc(N)nc4=O)O[C@@H]3COP(=O)(O)O[C@H]3[C@@H](O)[C@H](n4cnc5c(=O)[nH]c(N)nc54)O[C@@H]3COP(=O)(O)O[C@H]3[C@@H](O)[C@H](n4ccc(N)nc4=O)O[C@@H]3COP(=O)(O)O[C@H]3[C@@H](O)[C@H](n4ccc(=O)[nH]c4=O)O[C@@H]3COP(=O)(O)O[C@H]3[C@@H](O)[C@H](n4ccc(N)nc4=O)O[C@@H]3CO[PH](=O)O[C@H]3[C@@H](O)[C@H](n4ccc(=O)[nH]c4=O)O[C@@H]3COP(=O)(O)O[C@H]3[C@@H](O)[C@H](n4ccc(N)nc4=O)O[C@@H]3COP(=O)(O)O[C@H]3[C@@H](O)[C@H](n4ccc(=O)[nH]c4=O)O[C@@H]3CO)O2)c(=O)[nH]c1=O` (stereo partly specified), the inhibition result in assay [1], in assay [2], in assay [3] and in assay [6] was “Active” in each case. Besides, the inhibition at 0.1 µM in assay [4] and in assay [5] was less than 20% throughout.
